The source of these data is ChEMBL document CHEMBL5537160, “Design, Synthesis, Pharmacology, and In Silico Studies of (1S,2S,3S)-2-((S)-Amino(carboxy)methyl)-3-(carboxymethyl)cyclopropane-1-carboxylic Acid (LBG30300): A Picomolar Potency Subtype-Selective mGlu2 Receptor Agonist” (J Med Chem, 2024).

Holding throughout (type): functional, cell-based
The target of assay [1] is T1, Metabotropic glutamate receptor 3 (Rattus norvegicus, UniProt P31422). Put plainly: Agonist activity at rat mGlu3 transfected in HEK293 cells assessed as inositol phosphate accumulation.
Assay [2] concerns the target Metabotropic glutamate receptor 1 (Rattus norvegicus) (UniProt P23385). As to the kind of experiment: Antagonist activity at rat mGlu1 transfected in HEK293 cells by IP-one HTRF assay. An outline of the steps: (§1)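 HEK293 cells transiently electroporated with rat receptor plasmid plus EAAC1 Glu transporter, plated 150 000 cells/well on polyornithine, serum-free Glutamax DMEM ≥2 h before assay. At 24 h, washed in Krebs buffer and stimulated 30 min with compound in 50 mM LiCl. IP1 read by HTRF, at least duplicates, EC50 from 2–5 experiments.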
For orientation: TR-FRET usually uses a lanthanide donor and a delayed reading to cut background.

Assay [3] addresses Metabotropic glutamate receptor 2 (Rattus norvegicus) (UniProt P31421). As to the kind of experiment: Antagonist activity at rat mGlu2 transfected in HEK293 cells co-transfected with chimeric Gqi9 incubated for 30 mins by IP-one HTRF assay.
In assay [4] the target is Metabotropic glutamate receptor 3 (Rattus norvegicus) (UniProt P31422). Put plainly: Antagonist activity at rat mGlu3 transfected in HEK293 cells co-transfected with chimeric Gqi9 incubated for 30 mins by IP-one HTRF assay.
Assay [5] concerns the target Metabotropic glutamate receptor 4 (Rattus norvegicus) (UniProt P31423). Put plainly: Antagonist activity at rat mGlu4 transfected in HEK293 cells co-transfected with chimeric Gqi9 incubated for 30 mins by IP-one HTRF assay. The procedure, abridged: (§2)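 Rat group II/III receptor co-electroporated into HEK293 with chimeric Gqi9 and EAAC1 transporter, serum-free medium ≥2 h pre-assay. At 24 h post-transfection, Krebs wash, then 30 min compound exposure with 50 mM LiCl. IP1 accumulation quantified by HTRF kit, at least duplicate runs, mean of 2–5 experiments.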

For assay [6], the target named is Metabotropic glutamate receptor 5 (Rattus norvegicus) (UniProt P31424). Put plainly: Antagonist activity at rat mGlu5 transfected in HEK293 cells by IP-one HTRF assay. An outline of the steps: as §1
The target of assay [7] is Metabotropic glutamate receptor 6 (Rattus norvegicus) (UniProt P35349). Put plainly: Antagonist activity at rat mGlu6 transfected in HEK293 cells co-transfected with chimeric Gqi9 incubated for 30 mins by IP-one HTRF assay. The procedure, abridged: as §2
The target in assay [8] is Metabotropic glutamate receptor 7 (Rattus norvegicus) (UniProt P35400). Put plainly: Antagonist activity at rat mGlu7 transfected in HEK293 cells co-transfected with chimeric Gqi9 incubated for 30 mins by IP-one HTRF assay. An outline of the steps:
as §2

For assay [9], the target named is Metabotropic glutamate receptor 8 (Rattus norvegicus) (UniProt P70579). Put plainly: Antagonist activity at rat mGlu8 transfected in HEK293 cells co-transfected with chimeric Gqi9 incubated for 30 mins by IP-one HTRF assay. An outline of the steps: as §2
Sequence of Metabotropic glutamate receptor 8 (Rattus norvegicus) (P70579 whole entry): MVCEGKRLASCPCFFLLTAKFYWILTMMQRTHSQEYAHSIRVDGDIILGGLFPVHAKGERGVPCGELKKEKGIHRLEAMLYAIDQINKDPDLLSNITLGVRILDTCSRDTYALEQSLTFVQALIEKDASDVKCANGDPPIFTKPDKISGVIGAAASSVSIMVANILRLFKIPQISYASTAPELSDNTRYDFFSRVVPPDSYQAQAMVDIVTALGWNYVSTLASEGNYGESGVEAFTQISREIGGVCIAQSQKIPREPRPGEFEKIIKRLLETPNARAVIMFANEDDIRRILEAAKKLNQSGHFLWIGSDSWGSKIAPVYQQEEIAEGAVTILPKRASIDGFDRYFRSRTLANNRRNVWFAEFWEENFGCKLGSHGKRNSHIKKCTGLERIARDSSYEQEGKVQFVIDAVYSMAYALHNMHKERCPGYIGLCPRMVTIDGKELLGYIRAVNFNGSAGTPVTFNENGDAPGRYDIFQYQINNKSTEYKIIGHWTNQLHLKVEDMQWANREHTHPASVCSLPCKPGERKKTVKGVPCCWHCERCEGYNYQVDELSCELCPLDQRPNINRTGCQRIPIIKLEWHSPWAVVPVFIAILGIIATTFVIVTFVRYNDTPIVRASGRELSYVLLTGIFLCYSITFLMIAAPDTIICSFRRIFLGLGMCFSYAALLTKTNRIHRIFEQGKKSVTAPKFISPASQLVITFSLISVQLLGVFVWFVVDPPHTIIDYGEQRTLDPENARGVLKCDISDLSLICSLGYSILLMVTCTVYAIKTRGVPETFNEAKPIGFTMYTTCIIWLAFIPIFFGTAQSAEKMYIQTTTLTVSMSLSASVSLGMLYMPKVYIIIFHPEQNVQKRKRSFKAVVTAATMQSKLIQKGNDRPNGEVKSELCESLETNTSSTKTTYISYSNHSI
In assay [10] the target is Metabotropic glutamate receptor 5 (Rattus norvegicus, UniProt P31424). Put plainly: Agonist activity at rat mGlu5 transfected in HEK293 cells by IP-one HTRF assay. An outline of the steps: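 HEK293 cells transiently electroporated with rat receptor plasmid plus the high-affinity Glu transporter EAAC1. Cells were grown in DMEM with 10% FBS and seeded on polyornithine-coated wells at 150 000 cells/well. Medium was switched to serum-free Glutamax DMEM ≥2 h before assay. At 24 h cells were washed in Krebs buffer and stimulated 30 min with agonist plus 50 mM LiCl. IP1 read by IP-One HTRF; ≥ duplicates.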

Assay [11] addresses Metabotropic glutamate receptor 1 (Rattus norvegicus, UniProt P23385). Put plainly: Agonist activity at rat mGlu1 transfected in HEK293 cells by IP-one HTRF assay. The procedure, abridged: as §1
Assay [12] concerns the target T1, Metabotropic glutamate receptor 3. Put plainly: Agonist activity at rat mGlu3 transfected in HEK293 cells co-transfected with chimeric Gqi9 incubated for 30 mins by IP-one HTRF assay.
The target of assay [13] is Metabotropic glutamate receptor 4 (Rattus norvegicus, UniProt P31423). As to the kind of experiment: Agonist activity at rat mGlu4 transfected in HEK293 cells co-transfected with chimeric Gqi9 incubated for 30 mins by IP-one HTRF assay. Particulars: read-out: EC50. The procedure, abridged:
as §2

In assay [14] the target is Metabotropic glutamate receptor 6 (Rattus norvegicus, UniProt P35349). As to the kind of experiment: Agonist activity at rat mGlu6 transfected in HEK293 cells co-transfected with chimeric Gqi9 incubated for 30 mins by IP-one HTRF assay. The procedure, abridged: as §2
Assay [15] deals with Metabotropic glutamate receptor 7 (Rattus norvegicus, UniProt P35400). Put plainly: Agonist activity at rat mGlu7 transfected in HEK293 cells co-transfected with chimeric Gqi9 incubated for 30 mins by IP-one HTRF assay. The procedure, abridged:
as §2

The target in assay [16] is Metabotropic glutamate receptor 8 (Rattus norvegicus, UniProt P70579). As to the kind of experiment: Agonist activity at rat mGlu8 transfected in HEK293 cells co-transfected with chimeric Gqi9 incubated for 30 mins by IP-one HTRF assay. An outline of the steps: as §2
Sequence of Metabotropic glutamate receptor 8 (P70579 whole entry): as above
Assay [17] addresses Metabotropic glutamate receptor 2 (Rattus norvegicus, UniProt P31421). As to the kind of experiment: Agonist activity at SNAP tagged rat mGlu2 transfected HEK293 cells by TR-FRET assay. As to conditions: read-out: EC50.
Assay [18] concerns the target T1, Metabotropic glutamate receptor 3. As to the kind of experiment: Agonist activity at SNAP tagged rat mGlu3 transfected HEK293 cells preincubated with antagonist LY-341495 followed by compound addition by TR-FRET assay.
Assay [19] addresses Metabotropic glutamate receptor 7 (Rattus norvegicus) (UniProt P35400). Put plainly: Agonist activity at rat mGlu7 transfected in HEK293 cells co-transfected with chimeric Gqi9 at 3000 uM incubated for 30 mins by IP-one HTRF assay relative to control. Particulars: filed as agonist. The procedure, abridged: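 Rat receptor was co-electroporated into HEK293 cells with chimeric Gqi9, for phospholipase C coupling, and with the EAAC1 Glu transporter. Cells were seeded on polyornithine at 150 000 cells/well and moved to serum-free Glutamax DMEM ≥2 h before assay. At 24 h cells were washed in Krebs buffer and given compound at 3000 μM with 50 mM LiCl for 30 min. IP1 measured by HTRF kit; response expressed as % of control; ≥ duplicates.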

Calls of active or inactive are those of the source. The calls are words filed in the database; no cut-off is given here. Bounds are passed on as bounds.

Sequence of Metabotropic glutamate receptor 4 (Rattus norvegicus) (P31423 whole entry): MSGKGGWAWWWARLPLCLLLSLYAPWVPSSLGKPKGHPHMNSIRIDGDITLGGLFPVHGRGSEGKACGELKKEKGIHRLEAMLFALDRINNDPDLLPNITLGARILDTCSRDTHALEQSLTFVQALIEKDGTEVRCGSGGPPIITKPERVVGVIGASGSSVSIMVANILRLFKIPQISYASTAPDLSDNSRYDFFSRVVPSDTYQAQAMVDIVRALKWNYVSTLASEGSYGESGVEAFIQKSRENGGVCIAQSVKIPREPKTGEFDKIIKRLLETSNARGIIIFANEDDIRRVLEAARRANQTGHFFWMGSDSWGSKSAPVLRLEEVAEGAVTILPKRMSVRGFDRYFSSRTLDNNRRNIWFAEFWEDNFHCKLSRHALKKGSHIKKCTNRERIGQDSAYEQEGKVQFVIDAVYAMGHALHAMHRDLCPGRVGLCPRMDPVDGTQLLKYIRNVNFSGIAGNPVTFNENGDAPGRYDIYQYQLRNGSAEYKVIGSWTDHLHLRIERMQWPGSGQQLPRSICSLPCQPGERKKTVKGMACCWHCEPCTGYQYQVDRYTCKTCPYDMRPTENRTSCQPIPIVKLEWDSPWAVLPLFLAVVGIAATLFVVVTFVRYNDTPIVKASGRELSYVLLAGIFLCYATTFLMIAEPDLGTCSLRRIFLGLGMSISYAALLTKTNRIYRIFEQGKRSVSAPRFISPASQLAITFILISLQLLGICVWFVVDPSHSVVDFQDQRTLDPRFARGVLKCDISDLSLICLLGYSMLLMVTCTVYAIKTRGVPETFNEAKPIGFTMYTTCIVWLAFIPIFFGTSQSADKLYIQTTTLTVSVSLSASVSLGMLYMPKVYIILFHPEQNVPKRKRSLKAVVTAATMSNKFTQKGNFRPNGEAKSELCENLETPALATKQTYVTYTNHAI
Sequence of Metabotropic glutamate receptor 7 (Rattus norvegicus) (P35400 whole entry): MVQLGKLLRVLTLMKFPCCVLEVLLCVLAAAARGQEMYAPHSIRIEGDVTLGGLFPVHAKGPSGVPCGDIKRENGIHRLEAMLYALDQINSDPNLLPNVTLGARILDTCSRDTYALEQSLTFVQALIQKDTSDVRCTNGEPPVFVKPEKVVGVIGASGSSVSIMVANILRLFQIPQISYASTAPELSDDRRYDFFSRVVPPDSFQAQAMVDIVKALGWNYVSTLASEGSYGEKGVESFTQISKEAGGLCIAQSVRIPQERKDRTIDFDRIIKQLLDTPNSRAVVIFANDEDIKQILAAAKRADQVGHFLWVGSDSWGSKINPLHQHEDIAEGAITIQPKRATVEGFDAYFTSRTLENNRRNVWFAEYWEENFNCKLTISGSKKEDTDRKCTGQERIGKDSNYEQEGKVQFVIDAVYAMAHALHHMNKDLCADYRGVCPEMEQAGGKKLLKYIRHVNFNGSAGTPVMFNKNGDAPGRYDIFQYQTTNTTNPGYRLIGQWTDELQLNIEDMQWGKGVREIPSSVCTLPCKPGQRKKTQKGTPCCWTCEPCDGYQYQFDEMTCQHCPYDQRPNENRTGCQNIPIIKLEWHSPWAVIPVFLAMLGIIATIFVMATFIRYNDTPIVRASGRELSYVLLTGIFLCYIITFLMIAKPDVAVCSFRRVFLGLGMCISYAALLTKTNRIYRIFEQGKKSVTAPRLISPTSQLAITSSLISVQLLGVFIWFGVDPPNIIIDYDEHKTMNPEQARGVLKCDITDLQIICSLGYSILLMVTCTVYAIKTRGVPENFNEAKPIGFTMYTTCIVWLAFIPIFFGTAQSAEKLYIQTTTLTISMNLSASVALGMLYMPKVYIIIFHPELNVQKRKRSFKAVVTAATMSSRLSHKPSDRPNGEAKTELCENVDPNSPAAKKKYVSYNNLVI
Sequence of Metabotropic glutamate receptor 1 (Rattus norvegicus) (P23385 19-1199 limits assumed): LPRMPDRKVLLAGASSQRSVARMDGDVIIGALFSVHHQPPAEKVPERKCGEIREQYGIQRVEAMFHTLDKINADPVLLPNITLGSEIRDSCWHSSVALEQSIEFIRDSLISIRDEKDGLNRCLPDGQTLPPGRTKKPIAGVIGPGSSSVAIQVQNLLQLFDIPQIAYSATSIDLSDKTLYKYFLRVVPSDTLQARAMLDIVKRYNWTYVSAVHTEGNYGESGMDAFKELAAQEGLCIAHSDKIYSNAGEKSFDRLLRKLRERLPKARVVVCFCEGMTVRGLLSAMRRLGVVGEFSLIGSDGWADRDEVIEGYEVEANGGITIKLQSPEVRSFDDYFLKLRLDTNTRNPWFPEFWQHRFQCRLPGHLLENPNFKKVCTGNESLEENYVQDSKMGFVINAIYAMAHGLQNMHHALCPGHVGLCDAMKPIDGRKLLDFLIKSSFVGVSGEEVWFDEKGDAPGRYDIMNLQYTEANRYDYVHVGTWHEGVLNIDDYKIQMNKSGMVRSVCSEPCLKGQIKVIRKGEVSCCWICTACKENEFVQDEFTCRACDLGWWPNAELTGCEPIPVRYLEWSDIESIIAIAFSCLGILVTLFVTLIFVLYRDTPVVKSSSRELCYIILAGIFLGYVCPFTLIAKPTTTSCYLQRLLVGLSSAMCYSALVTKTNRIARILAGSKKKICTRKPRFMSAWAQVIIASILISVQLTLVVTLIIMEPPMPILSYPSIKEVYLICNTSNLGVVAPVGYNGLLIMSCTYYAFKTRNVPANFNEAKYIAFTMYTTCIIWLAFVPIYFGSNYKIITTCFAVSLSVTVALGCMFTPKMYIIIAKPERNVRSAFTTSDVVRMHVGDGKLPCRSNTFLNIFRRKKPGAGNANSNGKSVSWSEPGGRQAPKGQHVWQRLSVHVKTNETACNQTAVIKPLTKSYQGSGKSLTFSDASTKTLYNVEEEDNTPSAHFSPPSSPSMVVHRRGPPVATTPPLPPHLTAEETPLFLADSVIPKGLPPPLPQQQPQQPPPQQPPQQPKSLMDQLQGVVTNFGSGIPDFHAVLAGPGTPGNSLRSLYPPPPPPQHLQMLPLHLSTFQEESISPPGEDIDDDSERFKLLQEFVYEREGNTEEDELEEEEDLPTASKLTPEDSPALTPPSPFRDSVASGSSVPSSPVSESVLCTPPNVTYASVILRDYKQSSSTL
Sequence of Metabotropic glutamate receptor 2 (Rattus norvegicus) (P31421 19-872 limits assumed): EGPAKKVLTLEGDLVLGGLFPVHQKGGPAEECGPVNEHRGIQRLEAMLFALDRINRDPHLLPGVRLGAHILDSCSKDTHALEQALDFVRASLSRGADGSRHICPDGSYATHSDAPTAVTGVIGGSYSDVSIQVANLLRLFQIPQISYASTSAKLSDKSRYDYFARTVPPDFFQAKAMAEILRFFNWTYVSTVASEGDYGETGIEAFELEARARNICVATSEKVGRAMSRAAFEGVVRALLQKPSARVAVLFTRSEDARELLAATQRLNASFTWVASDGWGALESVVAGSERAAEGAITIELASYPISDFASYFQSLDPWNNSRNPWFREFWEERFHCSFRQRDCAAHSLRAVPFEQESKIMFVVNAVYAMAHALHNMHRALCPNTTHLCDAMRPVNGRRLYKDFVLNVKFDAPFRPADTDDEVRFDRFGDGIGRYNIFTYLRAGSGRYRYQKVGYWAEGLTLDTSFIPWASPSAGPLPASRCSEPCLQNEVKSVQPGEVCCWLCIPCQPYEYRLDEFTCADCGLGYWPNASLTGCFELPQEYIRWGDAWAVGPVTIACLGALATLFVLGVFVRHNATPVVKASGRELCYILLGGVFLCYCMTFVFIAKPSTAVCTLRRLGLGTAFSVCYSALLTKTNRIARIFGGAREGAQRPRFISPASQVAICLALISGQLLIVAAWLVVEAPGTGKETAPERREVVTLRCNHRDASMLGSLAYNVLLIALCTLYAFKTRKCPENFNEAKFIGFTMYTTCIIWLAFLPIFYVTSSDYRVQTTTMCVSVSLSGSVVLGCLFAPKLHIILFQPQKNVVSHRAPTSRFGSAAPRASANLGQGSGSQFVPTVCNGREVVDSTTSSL
Sequence of Metabotropic glutamate receptor 4 (P31423 whole entry): as the sequence (P31423 whole entry) above
Sequence of Metabotropic glutamate receptor 7 (P35400 whole entry): as the sequence (P35400 whole entry) above

For `N[C@H](C(=O)O)C1[C@@H](C(=O)O)[C@@H]1C(=O)O` (stereo partly specified), in assay [1], the EC50 amounted to 90 nM.

`N[C@@H](Cn1oc(=O)[nH]c1=O)C(=O)O` [QUISQUALATE]: the result in assay [2], in assay [3], in assay [4], in [5], in assay [6] and in [7] was inactive. Also, the outcome in [8] and in [9] was inactive. In addition, the EC50 in assay [10] (read-out: EC50) is 27 nM; in [10] (read-out: pEC50 (converted)), 40.7 nM.

As for `C[C@@]1(C(=O)O)C[C@H]1[C@H](N)C(=O)O`, the result in assay [2], in assay [3], in [4], in [5], in [6] and in assay [7] was inactive. The result in [8] and in assay [9] was inactive. The EC50 in assay [11] is 5500 nM; in assay [10] (read-out: EC50) it was 12000 nM; in assay [12], 1880 nM; in assay [13] it was more than 30000 nM; in assay [14] (read-out: EC50), 2500 nM; in assay [15], more than 30000 nM. Further, the EC50 in assay [16] (read-out: EC50) was more than 30000 nM.

Take `COc1cccc(C(=O)N[C@H]2C[C@@](N)(C(=O)O)[C@@H]3[C@@H](C(=O)O)[C@@H]32)c1`: the EC50 came out at 2820 nM in assay [17] and 32 nM in assay [18].

Consider `N[C@@H](CCP(=O)(O)O)C(=O)O`, for which the outcome in assay [2], in assay [3], in assay [4], in assay [5], in assay [6] and in assay [7] was inactive. For the same molecule, the outcome in assay [8] and in assay [9] was inactive. Moreover, the EC50 was 180 nM in assay [13], 2290 nM in assay [14] (read-out: pEC50 (converted)), 290 nM in [16] (read-out: EC50) and 174 nM in [16] (read-out: pEC50 (converted)). The Activity in [19] amounted to 100%.
